Assay [1] concerns Mus musculus. The assay can be described thus: Peak time for Antinociception writhing(min) by icv administration in mice. It is filed as functional.
Assay [2] concerns Mus musculus. The experiment in a line: Compound was evaluated for Antinociceptive potencies in mice for in vivo activity in mouse tail-flick by iv administration. It is filed as functional.
For the next assay, the species on record is Cavia porcellus. The assay can be described thus: Compound was tested for their agoinst potencies on the electrically stimulated Guinea pig ileal longitudinal muscle preparation. It is filed as functional. Conditions: Muscle tissue.
Assay [3] deals with Mus musculus. The assay can be described thus: Peak time for Antinociception Tail-flick(min) by iv administration in mice. It counts as functional.
Assay [4] deals with Mus musculus. The assay can be described thus: Compound was evaluated for Antinociceptive potencies in mice for in vivo activity in mouse tail-flick by icv administration. It is filed as functional. To be noted: central.
The test system of assay [5] is Mus musculus. The experiment in a line: Compound was evaluated for Antinociceptive potencies in mice for in vivo activity Mouse abdominal stretch assay by icv administration. It is filed as functional. To be noted: Abdomen, central.
The species entered for assay [6] is Mus musculus. The assay can be described thus: Compound was tested for their agoinst potencies on the electrically stimulated mouse vas deferens. It counts as functional.
Assay [7] concerns the target T1, Kappa-type opioid receptor (Cavia porcellus, UniProt P41144). The experiment in a line: Compound was tested for the binding affinity and selectivity by competitive inhibition of radioligands on opioid kappa receptor in guinea pig brain membranes. It counts as cell membranes, Membrane. Put shortly: (§1)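 Competition binding in guinea pig brain membranes for κ opioid sites against 1 nM [³H]U69,593, using a modified Werling method. Ki values are arithmetic means of three experiments.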

Assay [8] deals with Mus musculus. The assay can be described thus: Peak time for Antinociception writhing(min) by iv administration in mice. It is filed as functional.
The test system of assay [9] is Mus musculus. The experiment in a line: Compound was evaluated for Antinociceptive potencies in mice for in vivo activity in Analgesic activity in the second phase of the mouse formalin assay by iv administration. It is filed as functional.
The target of the next assay is Mu-type opioid receptor (Cavia porcellus, UniProt P97266). The assay can be described thus: Compound was tested for the binding affinity and selectivity by competitive inhibition of radioligands on opioid Mu receptor in guinea pig brain membranes. It is filed as cell membranes, Membrane. Put shortly:
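Competition binding in guinea pig brain membranes for μ opioid sites against 2 nM [³H]DAMGO, using a modified Werling method. Ki values are arithmetic means of three experiments.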

The test system of assay [10] is Mus musculus. The assay can be described thus: Peak time for Antinociception Tail-flick(min) by icv administration in mice. It is filed as functional.
The target in assay [11] is T1, Kappa-type opioid receptor. The experiment in a line: Compound was tested for the binding affinity and selectivity by competitive inhibition of radioligands on Opioid receptor kappa 1 in guinea pig brain membranes. It counts as cell membranes, Membrane. The essentials: as §1

The results in this text go back to ChEMBL document CHEMBL1129385, “Aspartic acid conjugates of 2-(3,4-dichlorophenyl)-N-methyl-N-[(1S)-1(3-aminophenyl)-2-(1-pyrrolidi nyl) ethyl]acetamide: kappa opioid receptor agonists with limited access to the central nervous system” (J Med Chem, 1996).

`CN(C(=O)Cc1ccc(Cl)c(Cl)c1)[C@H](CN1CCCC1)c1cccc(NC(=O)[C@@H](N)CC(=O)O)c1`: the Time with Mus musculus [1] is recorded as 10 min; in the assay on Mus musculus [3] it was 20 min; with Mus musculus [8], 10 min; in the assay with Mus musculus [10] it was 30 min. In addition, the ED50 worked out at 0.85 µmol/kg with Mus musculus [2], 0.335 µmol/kg in the assay on Mus musculus [4], 0.0068 µmol/kg in the assay with Mus musculus [5] and 0.01 µmol/kg in the assay with Mus musculus [9]. The IC50 was determined as 0.84 nM in the assay listed under Cavia porcellus and 2.49 nM in the assay filed under Mus musculus [6]. The results for the Ki (in assay [7]; at Mu-type opioid receptor) were 0.34 nM and 462 nM, respectively.
Consider `CN(C(=O)Cc1ccc(Cl)c(Cl)c1)[C@H](CN1CCCC1)c1cccc(NC(=O)C[C@H](N)C(=O)O)c1`, for which the Time in the assay with Mus musculus [1] came to 30 min; with Mus musculus [3], 30 min; in the assay with Mus musculus [8] it was 10 min; in the assay on Mus musculus [10], 30 min. Also, the results for the ED50 in the assay on Mus musculus [2], in the assay with Mus musculus [4] and in the assay with Mus musculus [5] were 5.12 µmol/kg, 0.502 µmol/kg and 0.011 µmol/kg, respectively. Moreover, the results for the IC50 in the assay filed under Cavia porcellus and in the assay listed under Mus musculus [6] were 0.55 nM and 6.36 nM, respectively.
Consider `CN(C(=O)Cc1ccc(Cl)c(Cl)c1)[C@H](CN1CCCC1)c1cccc(NC(=O)[C@H](N)CC(=O)O)c1`, for which the Time in the assay with Mus musculus [1] and in the assay on Mus musculus [8] was 10 min each time. In addition, the results for the IC50 in the assay listed under Cavia porcellus and in the assay filed under Mus musculus [6] were 4.59 nM and 4.06 nM, respectively. In addition, the Ki in assay [11] amounted to 1.2 nM; at Mu-type opioid receptor, 280 nM. Also, the ED50 in the assay with Mus musculus [5] turned out to be 0.046 µmol/kg; in the assay with Mus musculus [9], 1.05 µmol/kg.
